According to paper PMC6937391 (Leukemia research, 2019):

Assays:
[1] = tested on: Granta BzR cells; assay: Cell viability assay; type: cell-based; conditions: 24 h, read-out: EC50 (cell viability)
[2] = target: C-L (β1) proteasomal sub-catalytic activity (Homo sapiens, UniProt P28072); assay: Cell-based proteasome activity assay; conditions: Ki50 C-L (β1), 24 h treatment
[3] = tested on: MM.1S cells; assay: Cell viability assay; type: cell-based; conditions: Homo sapiens, MM1.S, 24 h, read-out: EC50 (cell viability)
Method in brief: (§1)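 Cells kept in RPMI 1640 with 10% heat-inactivated FBS and penicillin/streptomycin at 37°C, 5% CO2. Plated 24 h before a 24 h exposure to test compound diluted from DMSO stock; vehicle controls got 1% DMSO. CellTiter-Glo added, equilibrated 5 min at 37°C, luminescence read at 470 nm (1 s). Survival as % of untreated control; EC50 from 3- or 4-parameter nonlinear regression.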

[4] = tested on: MM.1S BzR cells; assay: Cell viability assay; type: cell-based; conditions: Homo sapiens, MM1.S, 24 h, read-out: EC50 (cell viability)
[5] = tested on: U266 BzR cells; assay: Cell viability assay; type: cell-based; conditions: Homo sapiens, U-266, 24 h, read-out: EC50 (cell viability)
[6] = tested on: Mino cells; assay: Cell viability assay; type: cell-based; conditions: Homo sapiens, 24 h, read-out: EC50 (cell viability)
Method in brief: as §1

[7] = tested on: Granta cells; assay: Cell viability assay; type: cell-based; conditions: 24 h, read-out: EC50 (cell viability)
Method in brief: as §1

[8] = tested on: U266 cells; assay: Cell viability assay; type: cell-based; conditions: Homo sapiens, U-266, 24 h, read-out: EC50 (cell viability)
Method in brief: as §1

[9] = target: T-L (β2) proteasomal sub-catalytic activity (Homo sapiens, UniProt Q99436); assay: Cell-based proteasome activity assay; conditions: Ki50 T-L (β2), 24 h treatment
[10] = tested on: Mino BzR cells; assay: Cell viability assay; type: cell-based; conditions: Homo sapiens, 24 h, read-out: EC50 (cell viability)

Row | Compound | EC50 [1] | Ki ([2]; ARD cells) | Ki ([2]; MM.1R cells) | Ki ([2]; U266 cells) | EC50 [3] | EC50 [4] | EC50 [5] | EC50 [6] | EC50 [7] | EC50 [8] | Ki ([9]; ARD cells) | Ki ([9]; MM.1R cells) | Ki ([9]; U266 cells) | EC50 [10]
1 | CC(C)C[C@H](NC(=O)CNC(=O)c1cc(Cl)ccc1Cl)B(O)O [IXA, ixazomib] | 774 ± 150 nM | 19.6 ± 8.32 nM | 7.41 ± 1.59 nM | 16.1 ± 4.01 nM | 25.5 ± 0.9 nM | 449 ± 23 nM | 169 ± 15 nM | 97.6 ± 4.6 nM | 147 ± 12 nM | 34.7 ± 2.1 nM | 92.8 ± 19.1 nM | 29.3 ± 7.83 nM | 74.9 ± 16.8 nM | 336 ± 30 nM
2 | CC(C)C[C@H](NC(=O)[C@H](Cc1ccccc1)NC(=O)c1cnccn1)B(O)O [BTZ, bortezomib] | 51.5 ± 9.3 nM | – | – | – | 2.31 ± 0.03 nM | 28.4 ± 0.6 nM | 14.1 ± 2 nM | 10 ± 0.4 nM | 14.9 ± 1.6 nM | 2.7 ± 0.2 nM | – | – | – | 23.4 ± 1.1 nM
3 | CC(C)C[C@H](NC(=O)[C@H](CCc1ccccc1)NC(=O)CN1CCOCC1)C(=O)N[C@@H](Cc1ccccc1)C(=O)N[C@@H](CC(C)C)C(=O)[C@@]1(C)CO1 [CAR, carfilzomib] | 24.2 ± 1.4 nM | – | – | – | 5.5 ± 0.2 nM | 27.7 ± 1.6 nM | 10.9 ± 1.4 nM | 6.3 ± 0.3 nM | 11.7 ± 0.3 nM | 6.9 ± 0.5 nM | – | – | – | 20.7 ± 0.7 nM
